Measurements taken from ChEMBL document CHEMBL1641587, “Indole-3-piperazinyl derivatives: novel chemical class of 5-HT(6) receptor antagonists” (Bioorg Med Chem Lett, 2011).
Values belong to the compound of their own block, whether it stands above or below them. Activity calls are given as the source filed them. The calls are words filed in the database; no cut-off is given here.

How the values were obtained:
[1] = biological target: T1, 5-hydroxytryptamine receptor 6 (Homo sapiens, UniProt P50406); assay: Displacement of [3H]LSD from human cloned 5HT6 receptor expressed in human HeLa cells by glass fiber filtration assay; type: cell-based
Procedure, shortened: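 Radioligand binding to human cloned 5-HT6 receptors stably expressed in HeLa cells. Ki values were determined.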

[2] = biological target: T1, 5-hydroxytryptamine receptor 6; assay: Antagonist activity at human recombinant 5HT6 receptor expressed in CHO cells assessed as inhibition of 5-HT-stimulated cAMP accumulation by luminometry; type: functional, cell-based
Procedure, shortened: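 Non-radioactive cell-based functional assay in CHO cells expressing 5-HT6 receptor; antagonism read as inhibition of 5-HT-stimulated cAMP accumulation. IC50 and Kb values derived, each the mean of two experiments.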

[3] = Selectivity ratio of IC50 for NET to IC50 for human recombinant 5HT6 receptor
[4] = Selectivity ratio of IC50 for dopamine D2 receptor to IC50 for human recombinant 5HT6 receptor
[5] = Selectivity ratio of IC50 for SERT to IC50 for human recombinant 5HT6 receptor
[6] = Selectivity ratio of IC50 for histamine H1 receptor to IC50 for human recombinant 5HT6 receptor
[7] = Metabolic stability in Wistar rat liver microsomes at 2.5 uM after 0.5 hrs; type: ADME, Microsome
Procedure, shortened: (§1)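 Wistar rat or human liver microsomes were incubated with 2.5 µM compound for 0.5 h, and % metabolized was measured.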

[8] = Metabolic stability in human liver microsomes at 2.5 uM after 0.5 hrs; type: ADME, Microsome; procedure, shortened: as §1
[9] = biological target: Cytochrome P450 3A4 (Homo sapiens, UniProt P08684); assay: Inhibition of human CYP3A4; type: ADME
Procedure, shortened: (§2)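 Isoform-selective assays using heterologously expressed human CYP2D6 or CYP3A4. IC50 is the mean of duplicate determinations.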

[10] = biological target: Cytochrome P450 2D6 (Homo sapiens, UniProt P10635); assay: Inhibition of human CYP2D6; type: ADME; procedure, shortened: as §2
[11] = tested on: Rattus norvegicus; assay: Apparent volume of distribution in Wistar rat at 5 mg/kg, po; type: ADME, organism-based; set-up: dose 5 mg/kg, route oral; conditions: in vivo
Procedure, shortened: (§3)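 Fasted male Wistar rats received a 5 mg/kg dose orally or iv, with water for injection as vehicle for both routes. n = 3 per route. Plasma parameters were derived per route: AUC, Cmax, t1/2, Vz, clearance, and oral bioavailability (F).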

[12] = Oral bioavailability in Wistar rat at 5 mg/kg; type: ADME, organism-based; conditions: in vivo; procedure, shortened: as §3
[13] = Cmax in Wistar rat at 5 mg/kg, po; type: ADME, organism-based; set-up: dose 5 mg/kg, route oral; conditions: in vivo; procedure, shortened: as §3
[14] = Cmax in Wistar rat at 5 mg/kg, iv; type: ADME, organism-based; set-up: dose 5 mg/kg, route intravenous; conditions: in vivo; procedure, shortened: as §3
[15] = Clearance in Wistar rat at 5 mg/kg, iv; type: ADME, organism-based; set-up: dose 5 mg/kg, route intravenous; conditions: in vivo; procedure, shortened: as §3
[16] = Half life in Wistar rat at 5 mg/kg, po; type: ADME, organism-based; set-up: dose 5 mg/kg, route oral; conditions: in vivo; procedure, shortened: as §3
[17] = AUC in Wistar rat at 5 mg/kg, iv; type: ADME, organism-based; set-up: dose 5 mg/kg, route intravenous; conditions: plasma; procedure, shortened: as §3
[18] = Apparent volume of distribution in Wistar rat at 5 mg/kg, iv; type: ADME, organism-based; set-up: dose 5 mg/kg, route intravenous; conditions: in vivo, read-out: Vz; procedure, shortened: as §3
[19] = tested on: Rattus norvegicus; assay: Cognitive enhancing effect in Wistar rat at 10 mg/kg, po by novel object recognition test; type: functional, organism-based; set-up: dose 10 mg/kg
Procedure, shortened: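 Novel object recognition test in male Wistar rats. Drug or vehicle (PEG 400 50% v/v, 1 mL/kg) was given p.o. 60 min before the test, n=6-9/group. Read-out was exploration time of the familiar versus the novel object, given as mean SEM and analysed by paired t test.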

[20] = Half life in Wistar rat at 5 mg/kg, iv; type: ADME, organism-based; set-up: dose 5 mg/kg, route intravenous; conditions: in vivo; procedure, shortened: as §3
[21] = species: Rattus norvegicus; conditions: 10 mg/kg
[22] = AUC in Wistar rat at 5 mg/kg, po; type: ADME, organism-based; set-up: dose 5 mg/kg, route oral; conditions: plasma; procedure, shortened: as §3
[23] = Clearance in Wistar rat at 5 mg/kg, po; type: ADME, organism-based; set-up: dose 5 mg/kg, route oral; conditions: in vivo; procedure, shortened: as §3

Sequence of Cytochrome P450 3A4 (P08684 whole entry, canonical isoform): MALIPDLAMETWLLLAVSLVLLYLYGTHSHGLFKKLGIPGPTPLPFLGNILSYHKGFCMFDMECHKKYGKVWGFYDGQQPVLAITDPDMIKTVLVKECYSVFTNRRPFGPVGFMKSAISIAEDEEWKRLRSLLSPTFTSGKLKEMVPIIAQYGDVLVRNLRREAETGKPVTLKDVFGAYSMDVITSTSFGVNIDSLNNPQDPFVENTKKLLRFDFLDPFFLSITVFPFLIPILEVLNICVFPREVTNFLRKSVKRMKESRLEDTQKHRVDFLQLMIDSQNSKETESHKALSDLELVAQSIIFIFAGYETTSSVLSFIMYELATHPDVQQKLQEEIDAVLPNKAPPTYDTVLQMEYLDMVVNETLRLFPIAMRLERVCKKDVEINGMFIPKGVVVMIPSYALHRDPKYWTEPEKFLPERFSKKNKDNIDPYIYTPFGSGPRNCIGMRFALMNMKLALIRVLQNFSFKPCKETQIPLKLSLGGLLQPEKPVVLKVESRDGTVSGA
Sequence of Cytochrome P450 2D6 (P10635 whole entry): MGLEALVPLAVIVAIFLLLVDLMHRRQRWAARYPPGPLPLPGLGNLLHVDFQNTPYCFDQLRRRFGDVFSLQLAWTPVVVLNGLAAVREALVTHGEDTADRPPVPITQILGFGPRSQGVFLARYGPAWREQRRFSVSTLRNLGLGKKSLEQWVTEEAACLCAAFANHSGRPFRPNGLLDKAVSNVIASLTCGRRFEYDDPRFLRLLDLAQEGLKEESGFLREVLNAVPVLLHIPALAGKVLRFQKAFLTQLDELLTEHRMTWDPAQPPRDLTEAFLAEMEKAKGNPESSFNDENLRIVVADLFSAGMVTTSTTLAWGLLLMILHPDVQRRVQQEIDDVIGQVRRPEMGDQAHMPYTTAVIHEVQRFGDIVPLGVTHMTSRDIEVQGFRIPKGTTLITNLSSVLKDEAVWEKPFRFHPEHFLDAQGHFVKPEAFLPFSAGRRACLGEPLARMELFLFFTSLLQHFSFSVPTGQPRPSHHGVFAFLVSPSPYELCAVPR
T1 sequence (P50406 whole entry): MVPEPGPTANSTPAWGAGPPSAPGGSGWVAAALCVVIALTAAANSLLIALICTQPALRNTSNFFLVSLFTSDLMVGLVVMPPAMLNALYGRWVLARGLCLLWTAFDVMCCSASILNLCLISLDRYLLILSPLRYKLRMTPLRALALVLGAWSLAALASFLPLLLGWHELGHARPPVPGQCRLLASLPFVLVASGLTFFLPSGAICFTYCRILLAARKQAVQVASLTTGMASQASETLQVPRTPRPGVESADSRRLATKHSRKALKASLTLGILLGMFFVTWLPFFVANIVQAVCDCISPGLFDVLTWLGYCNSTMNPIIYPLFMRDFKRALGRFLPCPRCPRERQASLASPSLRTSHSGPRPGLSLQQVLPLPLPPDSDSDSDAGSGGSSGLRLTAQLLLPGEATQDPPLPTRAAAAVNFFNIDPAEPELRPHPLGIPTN

SMILES: CC(C)c1ccc(S(=O)(=O)n2cc(N3CCN(C)CC3)c3ccc(Cl)cc32)cc1
Ki [1]: 55.3 nM

SMILES: CCN1CCN(c2cn(S(=O)(=O)c3ccc4ccccc4c3)c3cc(Cl)ccc23)CC1
Ki [1]: 25.5 nM

SMILES: CCN1CCN(c2cn(S(=O)(=O)c3ccc(C(C)C)cc3)c3ccc(Cl)cc23)CC1
Ki [1]: 30.5 nM

SMILES: CCN1CCN(c2cn(S(=O)(=O)c3cc(OC)ccc3OC)c3cc(Cl)ccc23)CC1
Ki [1]: 63.5 nM

SMILES: CCN1CCN(c2cn(S(=O)(=O)c3ccccc3Br)c3ccc(Cl)cc23)CC1
Ki [1]: 20.3 nM

SMILES: CN1CCN(c2cn(S(=O)(=O)c3ccccc3Br)c3cc(Cl)ccc23)CC1
Ki [1]: 30.2 nM

SMILES: CC(C)c1ccc(S(=O)(=O)n2cc(N3CCN(C)CC3)c3cc(Br)ccc32)cc1
Ki [1]: 23.2 nM

SMILES: CCN1CCN(c2cn(S(=O)(=O)c3ccc(OC)cc3)c3cc(Cl)ccc23)CC1
Ki [1]: 82.3 nM

SMILES: CCN1CCN(c2cn(S(=O)(=O)c3ccc(C(C)C)cc3)c3ccc(Br)cc23)CC1
Ki [1]: 30.1 nM

Compounds with a lower Ki [1], results first:

Ki [1]: 15.9 nM
SMILES: CN1CCN(c2cn(S(=O)(=O)c3ccccc3)c3ccccc23)CC1

Ki [1]: 15.2 nM
SMILES: CN1CCN(c2cn(S(=O)(=O)c3ccccc3Br)c3ccccc23)CC1

IC50 [2]: 292 nM | Kb [2]: 0.5 nM | % metabolism at 0.5 h, 2.5 µM [7]: 99% | Ki [1]: 11.8 nM | % metabolism at 0.5 h, 2.5 µM [8]: 85% | Ratio IC50 [3]: > 50 | IC50 [9]: 4770 nM | IC50 [10]: 26400 nM | Ratio IC50 [4]: > 50 | Ratio IC50 [5]: > 50 | Ratio IC50 [6]: > 50
SMILES: CN1CCN(c2cn(S(=O)(=O)c3ccc(F)cc3)c3ccccc23)CC1

Ki [1]: 10.8 nM
SMILES: CN1CCN(c2cn(S(=O)(=O)c3cccc(Cl)c3)c3ccccc23)CC1

IC50 [2]: 1780 nM | Kb [2]: 3.5 nM | Ki [1]: 10.7 nM | Ratio IC50 [3]: > 50 | Ratio IC50 [4]: > 50 | Ratio IC50 [5]: > 50 | Ratio IC50 [6]: > 50
SMILES: CCN1CCN(c2cn(S(=O)(=O)c3ccc(F)cc3)c3ccc(Cl)cc23)CC1

Ki [1]: 10.6 nM
SMILES: CCN1CCN(c2cn(S(=O)(=O)c3ccc(F)cc3)c3ccc(Br)cc23)CC1

Ki [1]: 10.2 nM
SMILES: CN1CCN(c2cn(S(=O)(=O)c3ccccc3Br)c3ccc(Br)cc23)CC1

IC50 [2]: 322 nM | Kb [2]: 0.6 nM | % metabolism at 0.5 h, 2.5 µM [7]: 99% | Ki [1]: 9.2 nM | % metabolism at 0.5 h, 2.5 µM [8]: 96% | Ratio IC50 [3]: > 50 | IC50 [9]: 4610 nM | IC50 [10]: 28800 nM | Ratio IC50 [4]: > 50 | Ratio IC50 [5]: > 50 | Ratio IC50 [6]: > 50
SMILES: CN1CCN(c2cn(S(=O)(=O)c3ccc(F)cc3)c3ccc(Br)cc23)CC1

Ki [1]: 8.6 nM
SMILES: CCN1CCN(c2cn(S(=O)(=O)c3ccc(C(C)C)cc3)c3ccccc23)CC1

IC50 [2]: 1530 nM | Kb [2]: 3 nM | Ki [1]: 7.8 nM | Ratio IC50 [3]: > 50 | Ratio IC50 [4]: > 50 | Ratio IC50 [5]: > 50 | Ratio IC50 [6]: > 50
SMILES: CN1CCN(c2cn(S(=O)(=O)c3cccc(Cl)c3)c3ccc(Br)cc23)CC1

Vz [11]: 436 L/kg | IC50 [2]: 310 nM | Kb [2]: 0.53 nM | bioavailability [12]: 8% | % metabolism at 0.5 h, 2.5 µM [7]: 95% | Ki [1]: 3.4 nM | Cmax [13]: 40 ng/mL | Cmax [14]: 365 ng/mL | % metabolism at 0.5 h, 2.5 µM [8]: 80% | Ratio IC50 [3]: > 50 | clearance [15]: 133 mL/min/kg | IC50 [9]: 5540 nM | half-life [16]: 2.35 h | IC50 [10]: 39200 nM | AUC [17]: 674 ng·h/mL | Vd [18]: 51.8 L/kg | Ratio IC50 [4]: > 50 | Ratio IC50 [5]: > 50 | half-life [20]: 4.47 h | AUC [22]: 59 ng·h/mL | CL/F [23]: 2200 mL/min/kg | Ratio IC50 [6]: > 50
SMILES: CC(C)c1ccc(S(=O)(=O)n2cc(N3CCN(C)CC3)c3ccccc32)cc1
Activity [19]: Active | inhibition [21]: Active
